Experimental data: paper PMC9237582 (Asian Journal of Pharmaceutical Sciences, 2022)

Tests used:
NIH-3T3 cells = assay: Scratch test, TGF-β1-induced cell migration; assay type: cell-based, mouse; details: TGF-β1 5 ng/ml, 48 h; vs TGF-β1 group
How it was run: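 NIH-3T3 fibroblasts were seeded in 12-well format, cultured 24 h, then scratched. After 24 h synchronisation, TGF-β1 (5 ng/ml) was added with test compound, SB431542 or a reference drug, and incubated 48 h. Wounds were photographed under an inverted microscope at 0, 24 and 48 h after drug addition.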

[1] = system: bleomycin-induced rat model of IPF; assay: Preliminary pharmacodynamics in bleomycin-induced rat model of IPF; assay type: in vivo; details: Day 29, vs bleo group; same dosing
How it was run: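 Male Sprague–Dawley rats under chloral hydrate anaesthesia received intratracheal bleomycin (5 mg/kg in 0.1 ml saline), then were held upright and rotated 5 min; controls got saline. From day 1, test powder was insufflated at 10 mg/kg as Sal B once daily for 28 d. Comparators: same dose iv, reference drug intragastric 31.5 mg/kg, or air. On day 29, right lung lavaged (3× cold saline); left lung stored −80 °C for Hyp.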

[2] = cited from earlier work
[3] = Preliminary pharmacokinetic study in plasma; assay type: in vivo, rat
How it was run: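 Male Sprague–Dawley rats (200 ± 20 g, n = 6/group). Dose 10 mg/kg as Sal B, by intratracheal powder insufflation or iv solution. Suborbital blood was taken into heparin at 0.033–12 h, and plasma was spun 10 min at 4 °C. Ascorbic acid, internal standard and HCl were added, then ethyl acetate extraction. Dried extract was reconstituted in methanol-water 80:20 for UPLC-MS/MS; parameters came from concentration-time data.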

[4] = Lung tissue distribution study; assay type: in vivo, rat
How it was run: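 Male Sprague–Dawley rats (200 ± 20 g), fasted 12 h. Dose 10 mg/kg as Sal B, given either as dry powder or as iv solution. Powder was insufflated intratracheally under chloral hydrate anaesthesia (three 1.5 ml air pushes). Lungs were collected at 0.033–12 h (9 time points, n = 3 each) and homogenised 1:5 (g/ml) in iced saline. Homogenates were processed as for plasma and quantified by UPLC-MS/MS.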

[5] = system: NIH-3T3 mouse embryonic fibroblasts; assay: MTT assay; assay type: cell-based; details: NIH3T3, 48 h
How it was run: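 NIH-3T3 cells were grown in high-glucose DMEM with 10% FBS and penicillin/streptomycin at 37 °C, 5% CO2, in 96-well format. Test compound was given at 25–200 µg/ml and a reference drug at 0.25–10 µM, for 48 h. MTT (5 mg/ml) was added for 4 h, dissolved in DMSO, and absorbance read at 490 nm.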

[6] = Sal B in rat plasma, 10 mg/kg as Sal B, iv solution or pulmonary DPI, n = 6
[7] = male, Sprague-Dawley, rat, plasma, iv, 10 mg/kg
[8] = Sal B in rat lung tissue, 10 mg/kg as Sal B, iv solution or pulmonary DPI, n = 3
[9] = male, Sprague-Dawley, rat, lung tissue, iv, 10 mg/kg

| Compound | effect on TGF-β1-induced cell migration (NIH-3T3 cells) | Hyp content in lung tissue homogenate [1] | IFN-γ content in BALF [1] | IL-1β content in BALF [1] | IL-4 content in BALF [1] | IL-6 content in BALF [1] | IL-18 content in BALF [1] | MDA content in lung tissue homogenate [1] | SOD activity in lung tissue homogenate [1] | TGF-β1 protein content in BALF [1] | serum MPO content [1] | also measured |
| --- | --- | --- | --- | --- | --- | --- | --- | --- | --- | --- | --- | --- |
| NC(=O)c1ccc(-c2nc(-c3ccc4c(c3)OCO4)c(-c3ccccn3)[nH]2)cc1 [SB431542] | significantly inhibited | – | – | – | – | – | – | – | – | – | – | – |
| O=C(/C=C/c1ccc(O)c2c1[C@H](C(=O)O[C@H](Cc1ccc(O)c(O)c1)C(=O)O)[C@@H](c1ccc(O)c(O)c1)O2)O[C@H](Cc1ccc(O)c(O)c1)C(=O)O [Sal B, Salvianolic acid B] | – | significantly lower | not significantly different | significantly decreased | not significantly different | significantly decreased | significantly decreased | significantly reduced | increased significantly | significantly decreased | significantly reduced | absolute bioavailability of Sal B in previous studies [2]: 19.15%±7.44%; Cl/F [3, 6]: 41.5 ± 7.83 mL/min/kg; Lz (elimination of phase slope) [3, 6]: 0.45 ± 0.07 h⁻¹; Vz/F [3, 6]: 5.62 ± 1.47 L/kg; AUC(0-inf) [3, 7]: 6550 ± 1490 ng·h/mL; Cmax [3, 7]: 16400 ng/mL; MRT [3, 7]: 49.8 ± 6 min; Tmax [3, 7]: 1.98 min; half-life [3, 7]: 93.6 ± 16.8 min; AUC0-∞ [4, 8]: 1898.5 ± 134.03 ng·h/g; Cmax [4, 8]: 13,150.38±619.02 ng/g; Lz [4, 8]: 0.77 ± 0.04 h⁻¹; Cmax [4, 9]: 13200 ng/g; MRT [4, 9]: 11.4 min; Tmax [4, 9]: 1.98 min; half-life [4, 9]: 54 ± 3 min |
| COC(=O)c1ccc2c(c1)NC(=O)/C2=C(\Nc1ccc(N(C)C(=O)CN2CCN(C)CC2)cc1)c1ccccc1 [nidanib, nintedanib, reference compound] | significantly inhibited the migration of NIH-3T3 cells in a concentration dependent manner | significantly lower | significantly increased(P < 0.01) | significantly decreased | significantly decreased | significantly decreased | significantly decreased | significantly reduced | increased significantly | significantly decreased | significantly reduced | concentration with no significant effect on cell viability [5]: < 1000 nM |
